ChEMBL document CHEMBL1148028, “Design and synthesis of urea and thiourea derivatives and their inhibitory activities on lipopolysaccharide-induced NO production” (Bioorg Med Chem Lett, 2007)
pIC50: −log10 of the molar value. The source made the active and inactive calls. The calls are words filed in the database; no cut-off is given here.

How the values were obtained:
RAW [1] = test: Inhibition of LPS-induced NO production in RAW 264.7 cells at 5 uM after 20 hrs; type: functional, cell-based; details: Mus musculus
Summary of the method: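 Cells plated in 10% FBS–DMEM for 24 h, then given 1% FBS medium with LPS (1 µg/mL) plus compound for 20 h. Accumulated nitrite assayed by Griess reaction (10 min, room temp), absorbance 570 nm, quantified by sodium nitrite calibration. Percent inhibition relative to LPS-only control, n = 3.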

RAW [2] = test: Inhibition of LPS-induced NO production in RAW 264.7 cells at 0.1 uM after 20 hrs; type: functional; details: Mus musculus
RAW [3] = test: Inhibition of iNOS protein expression in LPS-stimulated mouse RAW 264.7 cells at 10 uM after 20 hrs by Western blot analysis; type: functional, cell-based
Summary of the method: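 Cells (1.5 × 10⁶ per 60-mm dish) given LPS (1 µg/mL) with or without compound for 20 h, then lysed. 20 µg lysate protein run on 8% SDS-PAGE, blotted to PVDF, probed for mouse iNOS and actin, ECL detection. iNOS band density normalized to actin; means ± SD of three densitometric analyses.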

RAW [4] = test: Inhibition of iNOS mRna expression in LPS-stimulated mouse RAW 264.7 cells at 10 uM after 6 hrs by RT-PCR analysis; type: functional, cell-based
Summary of the method: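 Cells (1.8 × 10⁶ per 60-mm dish) stimulated with LPS (1 µg/mL) with or without compound for 6 h, washed twice with PBS. Total RNA extracted with Trizol; iNOS and β-actin mRNA assessed by RT-PCR.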

Compound | inhibition at 5 µM (RAW [1]) | other results
CCN(C(N)=S)c1ccc(OCCn2c3ccccc3c3ccccc32)cc1 | 33% | 
CN(C(N)=O)c1ccc(OCCn2c3ccccc3c3ccccc32)cc1 | 8% | 
NC(=S)N(CC1CC1)c1ccc(OCCn2c3ccccc3c3ccccc32)cc1 | 34% | 
N=C(N)NN [PIMAGEDINE] |  | inhibition at 0.1 µM (RAW [2]): 85%
O=C(O)CNC(=S)Nc1ccc(OCCn2c3ccccc3c3ccccc32)cc1 | 87% | pIC50 (RAW [1]): 6.82
NC(=S)Nc1ccc(OCCn2c3ccccc3c3ccccc32)cc1 | 55% | pIC50 (RAW [1]): 5.27
O=C(O)CNC(=O)Nc1ccc(OCCn2c3ccccc3c3ccccc32)cc1 | 43% | 
CC(C)NC(=O)Nc1ccc(OCCn2c3ccccc3c3ccccc32)cc1 | 15% | 
CCNC(=S)Nc1ccc(OCCn2c3ccccc3c3ccccc32)cc1 | 90% | pIC50 (RAW [1]): 6.05
NC(=O)Nc1ccc(OCCn2c3ccccc3c3ccccc32)cc1 | 24% | 
CNC(=S)Nc1ccc(OCCn2c3ccccc3c3ccccc32)cc1 | 80% | Activity (RAW [3]): Active; pIC50 (RAW [1]): 6.14; Activity (RAW [4]): Active
CCOC(=O)CNC(=S)Nc1ccc(OCCn2c3ccccc3c3ccccc32)cc1 | 41% | 
CCOC(=O)CNC(=O)Nc1ccc(OCCn2c3ccccc3c3ccccc32)cc1 | 38% | 
CCCNC(=O)Nc1ccc(OCCn2c3ccccc3c3ccccc32)cc1 | 14% | 
CCN(C(N)=O)c1ccc(OCCn2c3ccccc3c3ccccc32)cc1 | 25% | 
CCNC(=O)Nc1ccc(OCCn2c3ccccc3c3ccccc32)cc1 | 30% | 
O=C(Nc1ccccc1)Nc1ccc(OCCn2c3ccccc3c3ccccc32)cc1 | 28% | 
NC(=O)N(CC1CC1)c1ccc(OCCn2c3ccccc3c3ccccc32)cc1 | 61% | pIC50 (RAW [1]): 5.51
